Measurements as given in ChEMBL document CHEMBL4665645, “Role of the NMDA Receptor in the Antitumor Activity of Chiral 1,4-Dioxane Ligands in MCF-7 and SKBR3 Breast Cancer Cells” (ACS Med Chem Lett, 2019).
Calls of active or inactive are those of the source.

Assays:
MCF7 [1] = assay: Cytotoxicity against siNMDA receptor transfected human MCF7 cells assessed as reduction in cell viability after 48 hrs by SRB assay; assay type: functional
In short: (§1)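 GluN1 subunit knocked down by siNMDA R transfection, confirmed by qRT-PCR and Western blot; compared with untransfected cells. SRB viability read after 48 h exposure to a range of concentrations. Mean ± SE of three separate experiments.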

SK-BR-3 [2] = assay: Cytotoxicity against siNMDA receptor transfected human SK-BR-3 cells assessed as reduction in cell viability after 48 hrs by SRB assay; assay type: functional; in short: as §1
MCF7 [3] = assay: Induction of apoptosis in human MCF7 cells transfected with siNMDA receptor after 72 hrs by Annexin V-FITC/propidium iodide staining-based flow cytometric analysis; assay type: functional, cell-based
SK-BR-3 [4] = assay: Induction of apoptosis in human SK-BR-3 cells transfected with siNMDA receptor after 72 hrs by Annexin V-FITC/propidium iodide staining-based flow cytometric analysis; assay type: functional, cell-based
[5] = Metabolic stability in human liver microsomes; assay type: ADME, Microsome
MCF7 [6] = assay: Cytotoxicity against human MCF7 cells assessed as reduction in cell viability after 48 hrs by SRB assay; assay type: functional
In short: (§2)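 Followed the NCI SRB protocol: cells exposed 48 h to a range of concentrations. GI50 is the concentration giving 50% net growth inhibition; TGI is 100% growth inhibition; LC50 kills 50% of initial cells. Mean ± SE of three separate experiments.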

SK-BR-3 [7] = assay: Induction of apoptosis in human SK-BR-3 cells transfected with siNMDA receptor assessed as active caspase-3 level incubated for 72 hrs by Western blot analysis; assay type: functional, cell-based
In short: (§3)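 Cells transfected with siNMDA R (GluN1) or left untransfected, then treated 72 h (MCF-7 100 μM, SKBR3 25 μM) or left untreated. Cleaved caspase-3 detected by immunoblot; densitometry normalised to GAPDH; p < 0.01 threshold.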

[8] = Apparent permeability in human Caco2 cells; assay type: ADME, cell-based; details: caco-2
[9] = Displacement of [3H]-(+)-MK-801 from PCP binding site of NMDA receptor in pig brain cortex membranes after 120 mins by scintillation counting analysis; assay type: cell membranes, Sus scrofa, Cerebral cortex, Membrane
MCF7 [10] = assay: Induction of apoptosis in human MCF7 cells transfected with siNMDA receptor assessed as active caspase-3 level incubated for 72 hrs by Western blot analysis; assay type: functional, cell-based; in short: as §3
SK-BR-3 [11] = assay: Cytotoxicity against human SK-BR-3 cells assessed as reduction in cell viability incubated for 48 hrs by SRB assay; assay type: functional; in short: as §2
MCF7 [12] = assay: Induction of apoptosis in human MCF7 cells after 48 to 72 hrs by AnnexinV-FITC/PI staining based flow cytometric analysis; assay type: functional, cell-based; details: time hrs 48-72
MCF7 [13] = assay: Induction of apoptosis in human MCF7 cells transfected with siNMDA receptor assessed as early apoptotic cells at 100 uM after 72 hrs by Annexin V-FITC/propidium iodide staining-based flow cytometric analysis (reference value: 33 %); assay type: functional
SK-BR-3 [14] = assay: Induction of mitochondrial membrane depolarization in human SK-BR-3 cells at 25 uM by JC1 staining based flow cytometric analysis; assay type: functional, cell-based
In short: (§4)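 Mitochondrial membrane potential (Δψm) in untreated versus treated cells (MCF-7 100 μM, SKBR3 25 μM), assessed by JC-1 staining.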

SK-BR-3 [15] = assay: Induction of apoptosis in human SK-BR-3 cells assessed as early apoptotic cells at 25 uM after 72 hrs by Annexin V-FITC/propidium iodide staining-based flow cytometric analysis (reference value: 1 to 9 %); assay type: functional
MCF7 [16] = assay: Induction of apoptosis in human MCF7 cells assessed as necrotic cells at 100 uM after 72 hrs by Annexin V-FITC/propidium iodide staining-based flow cytometric analysis (reference value: 1 to 5 %); assay type: functional
SK-BR-3 [17] = assay: Induction of ROS generation in human SK-BR-3 cells at 25 uM pretreated for 1 hr with ROS scavenger, NAC followed by compound addition and measured after 72 hrs by DCFDA staining-based flow cytometric analysis; assay type: functional, cell-based
In short: (§5)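 MCF-7 treated at 100 μM, SKBR3 at 25 μM, for 24, 48 and 72 h, alone or after NAC (10 mM) pretreatment. ROS measured by DCFDA staining and flow cytometry. Significance set at p < 0.01 vs untreated or vs treated-alone cells.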

SK-BR-3 [18] = assay: Induction of apoptosis in human SK-BR-3 cells assessed as early apoptotic cells at 25 uM after 48 hrs by Annexin V-FITC/propidium iodide staining-based flow cytometric analysis (reference value: 9 %); assay type: functional
SK-BR-3 [19] = assay: Induction of apoptosis in human SK-BR-3 cells assessed as necrotic cells at 25 uM after 72 hrs by Annexin V-FITC/propidium iodide staining-based flow cytometric analysis (reference value: 1 to 3 %); assay type: functional
SK-BR-3 [20] = assay: Induction of apoptosis in human SK-BR-3 cells transfected with siNMDA receptor assessed as early apoptotic cells at 25 uM after 72 hrs by Annexin V-FITC/propidium iodide staining-based flow cytometric analysis (reference value: 35 %); assay type: functional
SK-BR-3 [21] = assay: Induction of apoptosis in human SK-BR-3 cells transfected with si-NMDA receptor assessed as necrotic cells at 25 uM after 72 hrs by Annexin V-FITC/propidium iodide staining-based flow cytometric analysis (reference value: 4 %); assay type: functional
MCF7 [22] = assay: Induction of ROS generation in human MCF7 cells at 100 uM after 72 hrs by DCFDA staining-based flow cytometric analysis; assay type: functional, cell-based; in short: as §5
MCF7 [23] = assay: Induction of apoptosis in human MCF7 cells assessed as early apoptotic cells at 100 uM after 72 hrs by Annexin V-FITC/propidium iodide staining-based flow cytometric analysis (reference value: 2 to 13 %); assay type: functional
MCF7 [24] = assay: Induction of apoptosis in human MCF7 cells assessed as early apoptotic cells at 100 uM after 48 hrs by Annexin V-FITC/propidium iodide staining-based flow cytometric analysis (reference value: 16 %); assay type: functional
MCF7 [25] = assay: Induction of apoptosis in human MCF7 cells at 100 uM by AnnexinV-FITC/PI staining based flow cytometric analysis; assay type: functional, cell-based; details: time hrs 48-72, TDE = time-dependent effect
MCF7 [26] = assay: Induction of apoptosis in human MCF7 cells assessed as late apoptotic cells at 100 uM after 72 hrs by Annexin V-FITC/propidium iodide staining-based flow cytometric analysis (reference value: 1 to 2 %); assay type: functional
MCF7 [27] = assay: Induction of apoptosis in human MCF7 cells assessed as necrotic cells at 100 uM after 48 hrs by Annexin V-FITC/propidium iodide staining-based flow cytometric analysis (reference value: 7 %); assay type: functional
MCF7 [28] = assay: Induction of apoptosis in human MCF7 cells assessed as fold increase in cleavage of pro-caspase 3 at 100 uM incubated for 72 hrs by Western blot analysis relative to control; assay type: functional
In short: (§6)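 Caspase-3 immunoblot after 72 h treatment (MCF-7 100 μM, SKBR3 25 μM), tracking procaspase-3 cleavage to the active form. Densitometry normalised to GAPDH loading control.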

SK-BR-3 [29] = assay: Induction of apoptosis in human SK-BR-3 cells assessed as fold increase in cleavage of pro-caspase 3 at 25 uM incubated for 72 hrs by Western blot analysis relative to control; assay type: functional; in short: as §6
SK-BR-3 [30] = assay: Induction of apoptosis in human SK-BR-3 cells transfected with siNMDA receptor assessed as active caspase-3 level at 25 uM incubated for 72 hrs by Western blot analysis; assay type: functional, cell-based; in short: as §3
SK-BR-3 [31] = assay: Induction of ROS generation in human SK-BR-3 cells at 25 uM after 72 hrs by DCFDA staining-based flow cytometric analysis; assay type: functional, cell-based; in short: as §5
MCF7 [32] = assay: Induction of apoptosis in human MCF7 cells transfected with siNMDA receptor assessed as active caspase-3 level at 100 uM incubated for 72 hrs by Western blot analysis; assay type: functional, cell-based; in short: as §3
MCF7 [33] = assay: Induction of apoptosis in human MCF7 cells transfected with siNMDA receptor assessed as necrotic cells at 100 uM after 72 hrs by Annexin V-FITC/propidium iodide staining-based flow cytometric analysis (reference value: 3 %); assay type: functional
MCF7 [34] = assay: Induction of mitochondrial membrane depolarization in human MCF7 cells at 100 uM by JC1 staining based flow cytometric analysis; assay type: functional, cell-based; in short: as §4
SK-BR-3 [35] = assay: Induction of apoptosis in human SK-BR-3 cells assessed as necrotic cells at 25 uM after 48 hrs by Annexin V-FITC/propidium iodide staining-based flow cytometric analysis (reference value: 2 %); assay type: functional
SK-BR-3 [36] = assay: Induction of apoptosis in human SK-BR-3 cells transfected with siNMDA receptor assessed as late apoptotic cells at 25 uM after 72 hrs by Annexin V-FITC/propidium iodide staining-based flow cytometric analysis (reference value: 2 %); assay type: functional
MCF7 [37] = assay: Induction of apoptosis in human MCF7 cells assessed as late apoptotic cells at 100 uM after 48 hrs by Annexin V-FITC/propidium iodide staining-based flow cytometric analysis (reference value: 2 %); assay type: functional
SK-BR-3 [38] = assay: Induction of apoptosis in human SK-BR-3 cells after 48 to 72 hrs by AnnexinV-FITC/PI staining based flow cytometric analysis; assay type: functional, cell-based; details: time hrs 48-72
SK-BR-3 [39] = assay: Induction of apoptosis in human SK-BR-3 cells at 25 uM by AnnexinV-FITC/PI staining based flow cytometric analysis; assay type: functional, cell-based; details: time hrs 48-72, TDE = time-dependent effect
SK-BR-3 [40] = assay: Induction of apoptosis in human SK-BR-3 cells assessed as late apoptotic cells at 25 uM after 48 hrs by Annexin V-FITC/propidium iodide staining-based flow cytometric analysis (reference value: 2 %); assay type: functional
MCF7 [41] = assay: Induction of ROS generation in human MCF7 cells at 100 uM pretreated for 1 hr with ROS scavenger, NAC followed by compound addition and measured after 72 hrs by DCFDA staining-based flow cytometric analysis; assay type: functional, cell-based; in short: as §5
MCF7 [42] = assay: Induction of apoptosis in human MCF7 cells transfected with siNMDA receptor assessed as late apoptotic cells at 100 uM after 72 hrs by Annexin V-FITC/propidium iodide staining-based flow cytometric analysis (reference value: 4 %); assay type: functional
SK-BR-3 [43] = assay: Induction of apoptosis in human SK-BR-3 cells assessed as late apoptotic cells at 25 uM after 72 hrs by Annexin V-FITC/propidium iodide staining-based flow cytometric analysis (reference value: 1 to 3 %); assay type: functional

Structure (SMILES): NC[C@@H]1COCC(c2ccccc2)(c2ccccc2)O1
- GI50 (MCF7 [1]): 210 µM
- GI50 (SK-BR-3 [2]): 66 µM
- Activity (MCF7 [3]): Active
- Activity (SK-BR-3 [4]): Active
- Stabilty [5]: Stable
- Activity (MCF7 [6]): Dose-dependent effect
- GI50 (MCF7 [6]): 250 µM
- Activity (SK-BR-3 [7]): Active
- permeability [8]: Permeable
- Ki [9]: 497 nM
- Activity (MCF7 [10]): Active
- Activity (SK-BR-3 [11]): Dose-dependent effect
- GI50 (SK-BR-3 [11]): 74 µM

Structure (SMILES): NCC1COCC(c2ccccc2)(c2ccccc2)O1 (racemic)
- GI50 (MCF7 [6]): 74.4 µM
- LC50 (concentration killing 50% of initial cells) (MCF7 [6]): 253 µM
- TGI (MCF7 [6]): 137 µM
- GI50 (SK-BR-3 [11]): 31.2 µM
- LC50 (concentration killing 50% of initial cells) (SK-BR-3 [11]): > 300 µM
- TGI (SK-BR-3 [11]): 200 µM

Structure (SMILES): CN[C@]1(c2ccccc2Cl)CCCCC1=O [ESKETAMINE]
- GI50 (MCF7 [6]): > 300 µM
- TGI (MCF7 [6]): > 300 µM
- GI50 (SK-BR-3 [11]): > 300 µM
- TGI (SK-BR-3 [11]): > 300 µM

Structure (SMILES): NC[C@H]1COCC(c2ccccc2)(c2ccccc2)O1
- GI50 (MCF7 [1]): 520 µM
- GI50 (SK-BR-3 [2]): 57 µM
- Activity (MCF7 [12]): Dose-dependent effect
- Activity (MCF7 [13]): 26%
- Activity (SK-BR-3 [14]): inactive
- Activity (SK-BR-3 [15]): 11%
- Activity (MCF7 [16]): 9%
- Activity (SK-BR-3 [17]): inactive
- Activity (SK-BR-3 [18]): 19%
- Activity (SK-BR-3 [19]): 17%
- Activity (SK-BR-3 [20]): 24%
- Activity (SK-BR-3 [21]): 8%
- Activity (MCF7 [22]): Active
- Activity (MCF7 [23]): 16%
- Activity (MCF7 [24]): 26%
- Activity (MCF7 [25]): Tde
- Activity (MCF7 [26]): 19%
- Activity (MCF7 [27]): 8%
- fold change (FC) (MCF7 [28]): 3.2
- fold change (FC) (SK-BR-3 [29]): 5.1
- Stabilty [5]: Stable
- Activity (SK-BR-3 [30]): inactive
- Activity (SK-BR-3 [31]): Active
- Activity (MCF7 [32]): inactive
- Activity (MCF7 [6]): Dose-dependent effect
- GI50 (MCF7 [6]): 99 µM
- Activity (MCF7 [33]): 7%
- permeability [8]: Permeable
- Activity (MCF7 [34]): inactive
- Activity (SK-BR-3 [35]): 4%
- Ki [9]: > 10000 nM
- Activity (SK-BR-3 [36]): 3%
- Activity (MCF7 [37]): 8%
- Activity (SK-BR-3 [38]): Dose-dependent effect
- Activity (SK-BR-3 [39]): Tde
- Activity (SK-BR-3 [40]): 5%
- Activity (MCF7 [41]): inactive
- Activity (MCF7 [42]): 5%
- Activity (SK-BR-3 [43]): 15%
- Activity (SK-BR-3 [11]): Dose-dependent effect
- GI50 (SK-BR-3 [11]): 23 µM
